Common to all, as to type: functional, cell-based
Assay [1] in a line: Antitumor activity against human GXF251L cells. The conditions noted are these: GXF 251L. In a few lines:
(§1)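 Human tumor cell lines derived from patient tumors grown subcutaneously in NMRI nu/nu mice, cultured as monolayers and exposed to test compounds. Surviving cells were stained with a fluorescent dye. Doubling times 24-35 h. IC50 taken from concentration-dependent T/C values. Where not reached within the test range, IC extrapolated by linear regression if within 3-fold of the highest concentration.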

Assay [2] in a line: Antitumor activity against human UXF 1138L cells. The procedure, abridged: as §1
Assay [3] is described as follows: Antitumor activity against human LXF 529L cells. In a few lines: as §1
Assay [4] can be described thus: Antitumor activity against human RXF 486L cells. The procedure, abridged: as §1
Assay [5] can be described thus: Antitumor activity against human MEXF 642NL cells. In a few lines: as §1
Assay [6] can be described thus: Antitumor activity against human MAXF 401NL cells. The procedure, abridged: as §1

Converted amounts (≈) assume the structure as drawn.

What is called IC50 is the point on the concentration scale where inhibition reaches its midpoint. Low values mean greater potency in that assay, high ones weaker potency in that assay. On to `CCCCCC[C@@]1(CC)C=C(CC)[C@@H](CC(=O)OC)OO1` (relative stereo), for which the IC50 in assay [1] worked out at 8.3 mg/L (≈ 27.8 µM); in assay [2], 14.4 mg/L (≈ 48.3 µM); in assay [3], 7.7 mg/L (≈ 25.8 µM); in assay [4], 14.1 mg/L (≈ 47.2 µM); in assay [5] it was 7.2 mg/L (≈ 24.1 µM).
As for `CCCCC[C@@]1(CC)C=C(CC)[C@@H](CC(=O)OC)OO1` (relative stereo), the IC50 in assay [1], in assay [6], in assay [2], in assay [3], in assay [4] and in assay [5] was more than 10 mg/L throughout.

Values taken from ChEMBL document CHEMBL1158765, “Cyclic peroxides derived from the marine sponge Plakortis simplex” (J Nat Prod, 2005).
